Measurements from ChEMBL document CHEMBL5131398, “Novel nucleocapsid protein-targeting phenanthridine inhibitors of SARS-CoV-2” (Eur J Med Chem, 2022).

Columns and labels:
[1] = system: Severe acute respiratory syndrome coronavirus 2; assay: Binding affinity to N-terminal 6-histidine tagged Severe acute respiratory syndrome coronavirus 2 nucleocapsid protein overexpressed in Escherichia coli BL21 (DE3) assessed as response unit by SPR assay
Summary of the method: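 Single-concentration binding screen: compounds at 200 μM over a surface carrying >10000 RU NPro. 120 s contact, 180 s dissociation, running buffer with 5% DMSO, solvent correction applied. Running buffer served as negative control.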

[2] = Binding affinity to N-terminal 6-histidine tagged Severe acute respiratory syndrome coronavirus 2 nucleocapsid protein overexpressed in Escherichia coli BL21 (DE3) assessed as dissociation constant by SPR assay

With `CCn1c(=O)c2cc(OC)c(OC)cc2c2cccc(C(=O)O)c21` as the molecule, how does the Activity [1] read?
The Activity was 33.5 RU.

With `CCN1Cc2cc(OC)c(OC)cc2-c2cccc(N)c21` as the molecule, how does the Activity [1] read?
Its Activity is 145 RU.

With `CCN1Cc2cc(OC)c(OC)cc2-c2cccc(NC(=O)C(C)C)c21` as the molecule, how does the Activity [1] read?
The Activity was 11.8 RU.

Which Activity [1] does the source give for `CCn1c(=O)c2cc(OC)c(OC)cc2c2cccc(N)c21` here?
Its Activity is 23.1 RU.

For `CCn1c(=O)c2cc(OC)c(OC)cc2c2cccc(NC(C)=O)c21`, which Activity [1] is on record?
Its Activity is 17.7 RU.

With `COc1ccc2c(c1)CN(C)c1c(C)cccc1-2` as the molecule, how does the Activity [1] read?
The Activity was 34.9 RU.

For `COc1cc2cnc3c(C)cccc3c2cc1OC`, which Activity [1] is on record?
Its Activity is 29.4 RU.

Which Activity [1] does the source give for `COc1cc2c(cc1OC)-c1cccc(C)c1N(C(=O)C(F)(F)F)C2` here?
Its Activity is 57.5 RU.

For `CCN1Cc2cc(OC)c(OC)cc2-c2cccc(NCC(F)(F)F)c21`, which Kd [2] is on record?
The Kd was 10.4 µM.

What about the Activity [1] of the same molecule?
The Activity was 125 RU.

With `CCC(=O)Nc1cccc2c1N(CC)Cc1cc(OC)c(OC)cc1-2` as the molecule, how does the Activity [1] read?
The Activity was 10.6 RU.

Which Activity [1] does the source give for `CCN1Cc2cc(OC)c(OC)cc2-c2cccc(NC(C)=O)c21` here?
Its Activity is 14.3 RU.

Which Activity [1] does the source give for `CCn1c(=O)c2cc(OC)c(OC)cc2c2cccc(NC(=O)CCC(=O)OC)c21` here?
The Activity was 13.1 RU.

For `CCc1cccc2c1N(C)Cc1cc(OCc3cc(C)nn3C)c(OCc3cc(C)nn3C)cc1-2`, which Kd [2] is on record?
Its Kd is 10.8 µM.

And the Activity [1]?
The Activity was 211 RU.

For `CCN1Cc2cc(OC)c(OC)cc2-c2cccc(NC(=O)C(F)(F)F)c21`, which Activity [1] is on record?
The Activity was 101 RU.

Which Activity [1] does the source give for `Cc1cccc2c1N(C)Cc1cc(O)ccc1-2` here?
Its Activity is 35 RU.

For `CCc1cccc2c1N(C(=O)CBr)Cc1ccc(OC)cc1-2`, which Activity [1] is on record?
The Activity was 22 RU.

With `CCc1cccc2c1ncc1ccc(OC)cc12` as the molecule, how does the Activity [1] read?
The Activity was 30.7 RU.
